Experimental data reported in ChEMBL document CHEMBL1152478, “Design, synthesis, and antifungal activity of triazole and benzotriazole derivatives” (2009).
Converted amounts (≈) assume the structure as drawn.

Legend:
Assay type in all cases: functional
[1] = system: Trichophyton mentagrophytes; test: Antifungal activity against Trichophyton mentagrophytes after 48 hrs by agar dilution method
Outline: (§1)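 Clinical isolates, purified and subcultured on SC, SCC and PDA media before testing. Compounds were dissolved as DMSO stocks and diluted into solid medium (PDA) for agar dilution. Inocula for molds and yeast came from 2- to 7-day mature colonies. The read-out was the minimum inhibitory concentration (MIC).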

Candida albicans = test: Antifungal activity against Candida albicans after 48 hrs by agar dilution method; outline: as §1
Trichophyton rubrum = test: Antifungal activity against Trichophyton rubrum after 48 hrs by agar dilution method; outline: as §1
Microsporum canis = test: Antifungal activity against Microsporum canis after 48 hrs by agar dilution method; outline: as §1
Epidermophyton floccosum = test: Antifungal activity against Epidermophyton floccosum after 48 hrs by agar dilution method; outline: as §1

| Structure (SMILES) | MIC [1] [µg/mL] | MIC (Candida albicans) [µg/mL] | MIC (Trichophyton rubrum) [µg/mL] | MIC (Microsporum canis) [µg/mL] | MIC (Epidermophyton floccosum) [µg/mL] |
| --- | --- | --- | --- | --- | --- |
| OC(Cn1cncn1)(Cn1cncn1)c1ccc(F)cc1F [FLUCONAZOLE] | 1 (≈ 3.27 µM) | 32 (≈ 104 µM) | 32 (≈ 104 µM) | 16 (≈ 52.2 µM) | 0.25 (≈ 0.816 µM) |
| COc1ccc(C(c2ccccc2)(c2ccccc2)n2cncn2)cc1 | 16 (≈ 46.9 µM) |  | 32 (≈ 93.7 µM) | 32 (≈ 93.7 µM) | 8 (≈ 23.4 µM) |
| c1ccc(C(c2ccccc2)(c2ccccc2)n2cncn2)cc1 | 32 (≈ 103 µM) |  | 64 (≈ 206 µM) | 64 (≈ 206 µM) | 1 (≈ 3.21 µM) |
| COc1ccc(C(c2ccccc2)(c2ccc(OC)cc2)n2nnc3ccccc32)cc1 | 64 (≈ 152 µM) |  | 32 (≈ 75.9 µM) |  |  |
| Clc1ccccc1C(c1ccccc1)(c1ccccc1)n1ccnc1 [CLOTRIMAZOLE] | 0.05 (≈ 0.145 µM) | 4 (≈ 11.6 µM) | 0.5 (≈ 1.45 µM) | 0.065 (≈ 0.188 µM) | 4 (≈ 11.6 µM) |
| CCCCCCCCn1cncn1 | 16 (≈ 88.3 µM) | 16 (≈ 88.3 µM) | 16 (≈ 88.3 µM) | 16 (≈ 88.3 µM) | 8 (≈ 44.1 µM) |
| CCCCCCCCn1nnc2ccccc21 | 64 (≈ 277 µM) |  | 64 (≈ 277 µM) | 64 (≈ 277 µM) | 32 (≈ 138 µM) |
| CCCCCn1cncn1 | 64 (≈ 460 µM) |  | 64 (≈ 460 µM) | 64 (≈ 460 µM) | 64 (≈ 460 µM) |
| CCCCCn1nnc2ccccc21 | 32 (≈ 169 µM) | 32 (≈ 169 µM) | 32 (≈ 169 µM) | 16 (≈ 84.5 µM) | 16 (≈ 84.5 µM) |
| c1ccc(C(c2ccccc2)(c2ccccc2)n2nnc3ccccc32)cc1 |  | 64 (≈ 177 µM) | 64 (≈ 177 µM) |  | 64 (≈ 177 µM) |
| COc1ccc(C(c2ccccc2)(c2ccccc2)n2nnc3ccccc32)cc1 | 64 (≈ 163 µM) |  | 64 (≈ 163 µM) |  | 64 (≈ 163 µM) |
